# Compound activity: PubChem BioAssay, several laboratories
# In the library only some 1.8% were active in any assay of this set; here they are far more common.
# GalR3 antag – GalR3 antagonists in HEK293 cells, primary screen, cell-based, fluorescence readout. Galanin receptor type 3 (Homo sapiens), O60755. HEK293 GalR3-CNG cAMP membrane potential fluorescence; galR3 body fused to GalR1 C-terminus. inhibition, % at 3 µM. 360,000 tested, 0.44% active. AID 651719, 2012;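 active means inhibition above the screen-wide average plus 3 SD, cut at about 13% in these data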;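 further: forskolin and galanin both at EC90 stimulate the cells; cAMP rise reported by CNG channel membrane potential dye signal; 0% = forskolin plus galanin with DMSO and 100% = forskolin alone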
# PG9 Ab binder – binders of HIV-1 gp120 antibody PG9, primary screen, biochemical, TR-FRET; 360,000 tested, 0.43% active; TR-FRET gp120-PG9 antibody binding; inhibition, % at 6.7 µM; HIV-1 gp120 / PG9 antibody interaction; in the data active means inhibition above about 8.5%
# NR2E3 ag-1 – inhibitors of NR2E3-RetCOR corepressor binding, primary screen, NR2E3 agonist project, biochemical, TR-FRET, GST-NR2E3, biotin-RetCOR. Photoreceptor-specific nuclear receptor (Homo sapiens), Q9Y5X4. 1536-well. inhibition of corepressor binding, % at 4.78 µM. 320,000 tested, 0.12% active. AID 2300, 2010;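 active means percent inhibition above the cutoff of mean plus 3 SD of all tested compounds, set per screening campaign, cut at about 20% in these data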;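 further: 0% = DMSO wells and 100% = biotin wells as full block of FRET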
#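 System: GST-tagged NR2E3 plus biotinylated RetCOR corepressor; Buffer or medium: pH 7.5 Tris-based buffer; Probe or stimulus: RetCOR corepressor, biotinylated, 7 nM; Doses: compound at 4.8 µM, single dose; Schedule: 5 h incubation at 4 °C; Technique: time-resolved FRET; Evaluation: percent inhibition of TR-FRET ratio; Replication: one well per compound, singlicate testing.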
# Rev-erbA mod – modulators of Rev-erb alpha DNA binding, primary screen, biochemical, FITC-DNA, fluorescence polarization, uHTS | Nuclear receptor subfamily 1 group D member 1 (Homo sapiens), P20393 | Rev-erbα–FITC-DNA binding, 90 min | activity, % at 10 µM | 370,000 tested, 0.79% active | AID 1259318, 2017;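 active means activity above about 14%, limit read from the data; passing the limit was not always enough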;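 further: 0% = DMSO wells with 35 nM protein and 100% = DMSO wells with 750 nM protein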
# Target sequence (P20393 whole entry, looked up): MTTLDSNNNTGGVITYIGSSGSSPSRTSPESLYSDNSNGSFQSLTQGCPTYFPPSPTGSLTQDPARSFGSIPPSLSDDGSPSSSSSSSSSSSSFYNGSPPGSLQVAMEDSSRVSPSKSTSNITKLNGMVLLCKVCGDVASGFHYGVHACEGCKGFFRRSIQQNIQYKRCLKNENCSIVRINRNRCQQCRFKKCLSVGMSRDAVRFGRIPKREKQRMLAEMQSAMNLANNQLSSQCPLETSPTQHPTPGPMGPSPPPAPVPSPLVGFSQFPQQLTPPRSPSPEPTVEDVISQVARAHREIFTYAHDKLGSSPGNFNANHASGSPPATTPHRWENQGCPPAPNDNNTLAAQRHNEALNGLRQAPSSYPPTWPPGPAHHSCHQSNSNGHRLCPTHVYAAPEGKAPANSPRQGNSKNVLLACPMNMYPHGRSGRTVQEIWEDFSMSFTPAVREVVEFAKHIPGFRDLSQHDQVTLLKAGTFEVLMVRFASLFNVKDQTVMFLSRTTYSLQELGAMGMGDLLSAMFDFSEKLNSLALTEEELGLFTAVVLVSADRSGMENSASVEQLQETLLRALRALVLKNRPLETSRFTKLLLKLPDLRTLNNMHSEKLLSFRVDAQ
# NR2E3 ag-2 – NR2E3 agonists in two-hybrid cells, primary screen, cell-based, luminescence, CHO-S, Gal4-NCOR/VP16-NR2E3; Photoreceptor-specific nuclear receptor (Homo sapiens), Q9Y5X4; luciferase; 360,000 tested, 0.35% active; inhibition of corepressor binding, % at 3.98 µM; AID 602229, 2012;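 active means inhibition above the mean of all tested compounds plus 3 SD, cut at about 70% in these data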;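 further: 0% = DMSO with NR2E3 transfected cells and 100% = cells lacking NR2E3 construct; higher means lower luciferase signal from less NR2E3 corepressor binding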
# Rev-erbA confirm – modulators of Rev-erb alpha DNA binding, confirmation, biochemical, FITC-DNA, fluorescence polarization, single point; shares compounds with Rev-erbA mod; 90 min; activation, % at 25 µM; 3,000 tested, 61% active; AID 1259319, 2017;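 active means activation at or above a set limit, or at least 3 SD above the negative control mean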;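 further: 0% = 35 nM protein with DMSO and 100% = 750 nM protein high control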
# RORg DNA counter – modulation of RORgamma DNA binding, dose response, counter-screen for Rev-erb alpha modulator project, biochemical, fluorescence polarization, FITC-DNA; 910 tested, 8% active; purified RORgamma protein-FITC-DNA binding; IC50, µM; shares compounds with Rev-erbA mod;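 active means Compounds whose fitted half-maximal concentration for disrupting protein-DNA binding is below 10 micromolar; the record names Rev-erb in its text, so the target is in doubt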
# Starred values were filed as active, the others as inactive; / = not tested or not shown; ! = a repeat was not active.
SMILES,GalR3 antag,PG9 Ab binder,NR2E3 ag-1,Rev-erbA mod,NR2E3 ag-2,Rev-erbA confirm,others
Cc1nc(-c2ccccc2)nc2[nH]c(-c3ccccc3)cc(=O)c12,-5.0,7.4,2.4,90.1*,12.1,80.6*,RORg DNA counter=>40
C[C@H]1[C@H](c2ccccc2)Oc2cccc(NCCc3ccccc3)c2S(=O)(=O)N1Cc1cccc(Cl)c1,-6.1,1.1,/,4.8,/,/,
Cc1ccc(C(C)C)c(OCCCN2C(=O)NC(C)(C)C2=O)c1,-5.2,0.5,6.0,5.0,14.2,/,
COc1ccc(OCC(=O)NNC(=S)NC(=O)C2CC2)cc1,-1.7,-2.1,/,-4.7,17.4,/,
CC(C)(C)c1ccc(C#C[C@@H]2C=C[C@@H](O)[C@@H](COC(=O)NCc3ccccc3)O2)cc1,-5.9,0.3,/,0.9,/,/,
CC(/C=C/c1ccccc1F)=N\NC(=O)c1cccc(F)c1,-7.0,-0.5,-0.5,16.8*,-56.6,0.6,
Cc1nnc(SC(C)C(=O)Nc2sc3c(c2C#N)CCCC3)[nH]c1=O (stereo unspecified),-8.4,-0.3,1.5,-1.5,-3.4,/,
O=C(CSc1nnc(-c2ccc(Cl)cc2)n1-c1ccccc1)Nc1ccc(Oc2ccccc2)cc1,/,/,/,21.9*,/,9.9,
CCOC(=O)c1sc(NC(=O)c2ccccc2F)c(C(N)=O)c1C,-3.8,7.7,-6.1,20.0*,-4.5,12.8,
COC(=O)c1ccc(NC(=O)c2ccc3c(c2)C(=O)N(C)C3=O)cc1,-9.6,-1.1,0.3,52.2*,-4.6,33.5*,RORg DNA counter=>40
C=CCN1C(=O)[C@@H](CC(=O)N2CCCC2)[C@]2(C(=O)OC)CCCCC=C12,/,/,/,5.3,/,/,
CCC(=O)c1cn(CC(=O)Nc2cccc(OC)c2)c2ccccc12,1.7,-0.8,4.6,25.7*,-2.7,17.6,
CCCCCC1NC(=O)NC1CCCCCC(=O)O (stereo unspecified),-1.2,1.2,2.5,1.9,-13.0,/,
CC(OC(=O)c1snc(C(=O)NC2CCCCC2)c1N)C(=O)NC(C)(C)C (stereo unspecified),-4.2,1.1,-2.2,-0.9,5.3,/,
O=c1cc(-c2ccccc2)oc2cc(O)ccc12,-7.6,2.0,/,1.8,-91.9,/,
O=C(OCc1cn(Cc2cccc(F)c2F)nn1)N1CCOCC1,/,/,/,1.3,/,/,
COc1ccc(OC)c(NC(=O)O[C@@H]2CC[C@@]34CCCN3C(=O)CCC[C@H]4C2)c1,/,/,/,-1.7,/,/,
CC(Cc1ccc(O)c(O)c1)(NN)C(=O)O (stereo unspecified),/,/,/,-1.1,/,/,
COc1cccc(-c2nc(CS(=O)(=O)CC(=O)Nc3cccc(C)c3C)c(C)o2)c1,/,0.6,3.9,19.1*,24.8,9.5,
O=C(O)C(=O)Nc1cccc(-c2nn[nH]n2)c1,/,/,/,-2.4,/,/,
CCC(C)(C)C1CCc2c(sc(NC(=O)c3cccs3)c2C(N)=O)C1 (stereo unspecified),-2.6,-1.3,-5.8,29.1*,1.9,15.8,
O=c1c(Cl)c(Nc2cccc(Cl)c2)cnn1-c1nc2ccccc2s1,-2.7,-1.6,9.7,19.0*,-54.2,10.4,
CCN1/C(=C/c2ccc3ccccc3[n+]2CCCS(=O)(=O)[O-])C=Cc2cc(C)ccc21,-5.1,-9.4,/,-9.0,-6.2,/,
COc1cc(C(=O)Nc2nc3ccc4nc(C)sc4c3s2)cc(OC)c1OC,5.6,-3.5,1.2,115.1*,-3.5,8.4,
Oc1ccc2ccccc2c1N=Nc1ccccc1F,4.3,0.7,-2.0,18.9*,-6.0,5.0,
SMILES,GalR3 antag,PG9 Ab binder,NR2E3 ag-1,Rev-erbA mod,NR2E3 ag-2,Rev-erbA confirm,others
CCCCCCCCCCCCCCCC[n+]1ccccc1,-1.2,-0.7,/,24.7*!,3.8,-3.5,
CCc1nnc(NC(=O)CSc2nc3cc4c(cc3cc2CC)OCCO4)s1,-4.4,1.7,1.6,89.7*,-9.4,36.0*,RORg DNA counter=>40
COc1cc(OC)cc(C(=O)Nc2ccc(S(=O)(=O)Nc3ccccn3)cc2)c1,-7.4,-2.2,0.8,24.6*,-26.9,16.9,
CC(C)CNC(=O)C1CSCCS(=O)(=O)N1Cc1ccccc1 (stereo unspecified),/,/,/,2.3,/,/,
CCC(Sc1nnc2c3ccccc3n(CC)c2n1)C(=O)Nc1sc2c(c1C#N)CCCC2 (stereo unspecified),-2.3,0.2,1.3,-9.7,2.5,/,
O=C1CN(S(=O)(=O)c2cc(Br)ccc2Br)CCN1,-4.7,-1.5,/,1.9,1.7,/,
COc1ccccc1NC(=O)COC(=O)c1c(NC(C)=O)sc(C)c1C,-8.2,-1.6,/,18.6*,-41.4,6.1,
CCOC(=O)c1c(-c2cccs2)csc1NC(=O)c1ccncc1,-5.8,-3.2,-5.5,29.3*,-25.7,28.2*,
CCCCN(C(=O)c1ccc(-c2ccc(Cl)cc2)o1)c1c(N)n(CC(C)C)c(=O)[nH]c1=O,-1.1,-1.6,5.7,18.1*,8.3,-15.8,
O=C1CSC(c2ccccc2)N1Nc1nc(N2CCOCC2)nc(N2CCOCC2)n1 (stereo unspecified),-1.5,-1.5,1.0,21.8*,4.2,5.2,
Cc1[nH]c2ccccc2c1/C=N/Nc1ccc([N+](=O)[O-])cc1,-5.1,-1.2,-0.5,21.8*,-8.8,16.0,
CCOC(=O)c1ccc2nc(Nc3nc4ccc(F)cc4s3)sc2c1,-0.2,-0.2,-1.3,34.8*,37.4,31.4*,RORg DNA counter=>40
COc1cccc([C@@H]2NC(=O)C/C=C/[C@H](C)[C@H](c3cccc(OC)c3)NC(=O)C/C=C/[C@@H]2C)c1,/,/,/,-1.7,/,/,
Clc1ccc(N2CCN(c3ncnc4c3oc3ccccc34)CC2)cc1,-6.0,0.2,4.3,36.7*,-1.8,12.0,
COC(=O)C1CN(CC(C)C)CCS(=O)(=O)N1Cc1cccc(Cl)c1 (stereo unspecified),/,/,/,7.1,/,/,
